From PubChem BioAssay
In the library only some 2.5% were active in any assay of this set; here they are far more common.
NadD block – inhibitors of S. aureus NadD, primary screen, biochemical, colorimetric, uHTS. purified NadD enzyme, colorimetric absorbance read-out. actives 0.78% (n = 360,000). inhibition, % at 20 µM. Nicotinate-nucleotide adenylyltransferase NadD (Staphylococcus aureus N315); in the data active = inhibition above about 26%
MsrA inh – bovine MsrA enzyme inhibitors, primary screen, biochemical, absorbance, HTS. purified bovine MsrA, absorbance read-out. Methionine sulfoxide reductase A (Bos taurus). inhibition, % at 15.5 µM. actives 0.75% (n = 360,000); in the data active = inhibition above about 4.5%
MsrA act – bovine MsrA enzyme activators, primary screen, biochemical, absorbance, HTS. activation, % at 10.6 µM. actives 0.3% (n = 360,000). purified bovine MsrA, absorbance read-out; in the data active = activation above about 7.5%
NR2E3 ag-1 – inhibitors of NR2E3-RetCOR corepressor binding, primary screen, NR2E3 agonist project, biochemical, TR-FRET, GST-NR2E3, biotin-RetCOR. 1536-well. inhibition of corepressor binding, % at 4.78 µM. actives 0.12% (n = 320,000). AID 2300, 2010;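 active = percent inhibition above the cutoff of mean plus 3 SD of all tested compounds, set per screening campaign, cut at about 20% in these data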
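System: GST-tagged NR2E3 plus biotinylated RetCOR corepressor; Buffer or medium: pH 7.5 Tris-based buffer; Probe or stimulus: RetCOR corepressor, biotinylated, 7 nM; Doses: compound at 4.8 µM, single dose; Schedule: 5 h incubation at 4 °C; Technique: time-resolved FRET; Evaluation: percent inhibition of TR-FRET ratio; Replication: one well per compound, singlicate testing.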
NR2E3 ag-2 – NR2E3 agonists in two-hybrid cells, primary screen, cell-based, luminescence, CHO-S, Gal4-NCOR/VP16-NR2E3. Photoreceptor-specific nuclear receptor (Homo sapiens), Q9Y5X4. actives 0.35% (n = 360,000). luciferase. AID 602229, 2012. inhibition of corepressor binding, % at 3.98 µM;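 active = inhibition above the mean of all tested compounds plus 3 SD, cut at about 70% in these data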;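 note: higher means lower luciferase signal from less NR2E3 corepressor binding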
GalR3 antagonist – GalR3 antagonists in HEK293 cells, primary screen, cell-based, fluorescence readout; HEK293 GalR3-CNG cAMP membrane potential fluorescence; galR3 body fused to GalR1 C-terminus; inhibition, % at 3 µM; AID 651719, 2012; actives 0.44% (n = 360,000);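 active = inhibition above the screen-wide average plus 3 SD, cut at about 13% in these data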;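 note: forskolin and galanin both at EC90 stimulate the cells; cAMP rise reported by CNG channel membrane potential dye signal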
Target sequence (O60755 1-299 limits assumed): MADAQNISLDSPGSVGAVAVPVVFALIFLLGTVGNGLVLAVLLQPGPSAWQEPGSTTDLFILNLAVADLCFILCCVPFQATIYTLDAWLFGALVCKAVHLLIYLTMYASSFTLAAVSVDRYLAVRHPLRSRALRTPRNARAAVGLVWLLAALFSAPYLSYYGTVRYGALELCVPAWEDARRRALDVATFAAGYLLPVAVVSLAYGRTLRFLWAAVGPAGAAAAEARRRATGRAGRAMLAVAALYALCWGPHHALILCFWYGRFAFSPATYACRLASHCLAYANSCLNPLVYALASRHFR
NadD conf – inhibitors of S. aureus NadD, confirmation, biochemical, colorimetric, single concentration; actives 13% (n = 2,000); shares compounds with NadD block; inhibition, % at 20 µM; purified S. aureus NadD, colorimetric enzyme assay; in the data active = inhibition mostly above about 42%, no sharp cut-off; inactive = mostly below about 42%
Hits are given with their value; n = inactive; x = no result shown.

SMILES | NadD block | MsrA inh | MsrA act | NR2E3 ag-1 | NR2E3 ag-2 | GalR3 antagonist | NadD conf
Cc1cc(C)cc(NC(=S)N2CCN(c3ncc(C(F)(F)F)cc3Cl)CC2)c1 | n | n | n | n | n | n | x
N#CC1=C(S)N=C(N)C(c2nc(-c3ccccc3)cs2)C12CCCC2 (stereo not given) | 52.1 | n | n | n | n | n | 72.6
CCN1/C(=C\C(=S)Nc2ccccc2)Sc2ccccc21 | n | n | n | n | n | n | x
CC(=O)Nc1ccc(Cl)cc1C(=O)c1ccc[nH]1 | n | n | n | x | n | n | x
Cc1ccc(S(=O)(=O)N2[C@@H](c3ccc(C(C)(C)C)cc3)C(C(=O)O)=CC[C@H]2c2ccc(C(C)C)cc2)cc1 | 51.2 | n | n | x | n | n | n
COc1ccc(-c2csc(Nc3ccc(S(N)(=O)=O)cc3)n2)cc1 | 45 | n | n | n | n | n | n
O=C(NCCCn1ccnc1)C(=O)NCC1OCCN1S(=O)(=O)c1ccccc1 (stereo not given) | n | n | n | n | n | n | x
Cc1ccc(S(=O)(=O)Nc2ccc(Nc3nccn4c(-c5cccc(OC(F)(F)F)c5)cnc34)cc2)cc1 | 33 | n | n | x | n | n | 53
CCc1cc(C(=O)N2CCCC(N3CCN(c4cccc(C(F)(F)F)c4)CC3)C2)n(C)n1 (stereo not given) | 37.8 | n | n | n | n | n | n
COc1cccc(N2CCN(C(=O)CCSCc3ccccc3F)CC2)c1 | n | n | n | n | n | n | x
C=C(C)CSc1nc2nc(C)c(Br)cc2[nH]1 | n | n | n | n | n | n | x
COc1ccc(C(C[N+](=O)[O-])c2c(-c3ccccc3)cc3ccccn23)c(OC)c1 (stereo not given) | 32.9 | n | n | n | n | n | n
C#CCOCCOCCOCCNc1nc(N2CCN(C(=O)CCCCCCCCCCNC(=O)Cn3cc(C[C@@H](C)O)nn3)CC2)nc(N2CCN(C(=O)CCCCCCCCCCNC(=O)[C@H](CCCCN)n3cc(CCCC(=O)O)nn3)CC2)n1 | n | n | n | n | n | n | x
Cc1ccccc1OCc1nnc(SCC(=O)Nc2ccc3c(c2)OCO3)n1C | n | n | n | n | n | n | x
Cc1nc(Nc2ccc(Cl)c(Cl)c2)sc1C(/C=C/c1ccc2c(c1)OCO2)=NNc1ccc([N+](=O)[O-])cc1[N+](=O)[O-] | 48.1 | n | n | x | n | n | n
Cc1cc(C)c2oc(-c3ccc(C)c(NC(=S)NC(=O)/C=C/c4ccco4)c3)nc2c1 | 35.2 | n | n | n | n | n | n
COc1cccc(-c2cc(N3CCN(C(=O)c4ccoc4)CC3)n3nc(-c4cccc(Cl)c4)cc3n2)c1 | 37 | n | n | x | n | n | n
Cc1ccc(-c2cnc(C3CC3)o2)cc1S(=O)(=O)Nc1ccccc1 | n | x | n | n | n | x | x
CCOC(=O)/C=c1\s/c(=C\c2ccc3cc(OC)ccc3c2)c(=O)n1CC(=O)NCc1ccc2c(c1)OCO2 | 32.6 | n | n | n | n | n | n
O=C(CSc1nnc(-c2ccccn2)n1Cc1ccco1)c1ccc(-c2ccccc2)cc1 | 50 | n | n | n | n | n | n
O=C(COc1ccc(/C=N/NS(=O)(=O)c2ccccc2)cc1)NCc1ccccc1 | n | n | n | n | n | n | x
O=c1oc2ccc3ccccc3c2cc1-c1nc2ccccc2o1 | n | n | n | n | n | n | x
Cc1cc2cc(CNC(=O)Nc3cccc(Cl)c3)ccc2n1C | 34 | n | n | n | n | n | n
O=C(c1ccccc1)c1ccc2nc(-c3ccco3)c(-c3ccco3)nc2c1 | 74.5 | n | n | n | n | n | n
CCOC(=O)C1=C(C)N(C[C@@H]2CC[C@@H](Cc3ccc(-c4ccccc4)cc3)O2)C(=O)NC1c1ccc(SCc2ccco2)c([N+](=O)[O-])c1 (stereo not given in full) | 58.5 | n | n | x | n | n | n
SMILES | NadD block | MsrA inh | MsrA act | NR2E3 ag-1 | NR2E3 ag-2 | GalR3 antagonist | NadD conf
CCCOc1cccc(C2C(C(=O)c3ccco3)=C(O)C(=O)N2CCN(CC)CC)c1 (stereo not given) | n | n | n | n | n | n | x
Cn1c2ccccc2c(=O)c2ccc(C#Cc3ccc(N)cc3)cc21 | 50.6 | n | n | n | n | n | n
CC(C)(C)c1ccc(Oc2cccc(C3CC(=O)C(C4NCCc5ccccc54)C(=O)C3n3cncn3)c2)cc1 (stereo not given) | 40.5 | n | n | n | n | n | n
Cc1cc(C)c(NC(=O)CSc2nc3ccc(NC(=O)CSc4nnnn4Cc4ccccc4)cc3s2)c(C)c1 | 47 | n | n | n | n | n | n
CC1CC(C)(C)CC2(C1)NC(=O)N(CC(=O)Nc1cc(C(F)(F)F)ccc1N1CCCCC1)C2=O (stereo not given) | 42 | n | n | x | n | n | n
CCOc1ccccc1N1CCN(S(=O)(=O)c2ccc3c4c(cccc24)C(=O)N3)CC1 | 30.1 | n | n | n | n | n | n
CC1(C)CC(=O)C2=C(C1)OC(N)=C(C#N)C2c1ccsc1 (stereo not given) | n | n | n | n | n | n | x
Cc1ccc(O)c(C(=O)c2cnc3c(c2)c(-c2ccc(F)cc2)c(C#N)c(=O)n3C)c1 | 28.4 | n | n | n | n | n | n
COc1ccc(C=NOCC(=O)OCC(=O)Nc2ccc(OC)cc2)cc1 | n | n | n | x | n | n | x
COc1ccc(CC(N)c2csc(NC(=O)c3cc(C(C)(C)C)oc3C)n2)cc1 (stereo not given) | 33.0 | n | n | x | n | n | n
CN=C(Nc1ccc(C(=O)OC)s1)c1ccccc1 | n | n | n | n | n | n | x
Fc1ccc(Cn2cnc3ccccc32)cc1 | n | n | n | n | n | n | x
CC(=O)N=c1c(C#N)cc2c(=O)n3ccccc3nc2n1CCCOC(C)C | n | n | n | n | n | n | x
Cc1ccc(CC(=O)NCCCn2ccnc2)cc1 | n | n | n | n | n | n | x
Cc1c(NC(=O)C(=O)/C=C(\O)c2ccc(Cl)cc2)c(=O)n(-c2ccccc2)n1C | n | n | n | n | n | n | x
O=c1c(Cl)c(N2CCN(c3ccccc3)CC2)cnn1C12CC3CC(CC(C3)C1)C2 | n | n | n | n | n | n | x
